Experimental data as given in ChEMBL document CHEMBL1123881, “Synthesis and antiarrhythmic activity of new 3-[2-(omega-aminoalkoxy)phenoxy]-4-phenyl-3-buten-2-ones and related compounds” (J Med Chem, 1987).
Values after ≈ are worked out from the molar mass of the structure shown.

Columns and labels:
[1] = species on record: Oryctolagus cuniculus; assay: Tested in vitro for antiarrhythmic activity in isolated rabbit atria; format: functional; details: Heart
In short: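 Atria from New Zealand rabbits in oxygenated Ringer-Locke at 29 °C, paced with 10-ms, 10-V rectangular pulses at rising frequency to find the maximum driven frequency. This was remeasured before and 10, 15 and 20 min after drug addition. Dose-response curves on the same tissue, repeated 3-5 times. EC values by probit.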

[2] = test system: Rattus norvegicus; assay: Antiarrhythmic activity ( protection against CaCl2 induced ventricular fibrillation ) in anesthetized rat administered intravenously; format: functional; details: Heart, iv
In short: (§1)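 Sprague-Dawley albino rats, 180-200 g, conscious or urethane-anesthetized (2.8 g/kg sc). Compound given via caudal or portal vein 2 min, or orally 60 min, before rapid iv 8% CaCl2 at 1 mL/kg. Lead II ECG monitored for fibrillation within 10 min. Five to ten rats per dose.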

[3] = The compound was tested for acute toxicity when given intraperitoneally in mouse; format: organism-based; details: in vivo, ip
In short: (§2)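 Albino CF1 mice of both sexes, 18-20 g, dosed intraperitoneally; survivors observed for 1 week; ten mice per dose. LD50 derived by probit method, confidence limits at p = 0.05.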

[4] = The compound was tested for acute toxicity when given intraperitoneally in mouse.; format: organism-based; details: in vivo, ip; in short: as §2
[5] = The compound was tested for acute toxicity when given intravenously in rat; format: organism-based; details: in vivo, iv
In short: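 Sprague-Dawley rats of both sexes, 120-140 g, dosed intravenously; survivors observed for 1 week. LD50 derived by probit method, confidence limits at p = 0.05.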

[6] = species on record: Mus musculus; assay: (§3) The compound was tested for effective concentration (intradermal injection) that caused local anesthesia in 50% of mice by tail-clip method; format: functional, organism-based
In short: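 Tail-clip test in albino CF1 mice of both sexes, 18-20 g. Intradermal tail injection of 0.1 mL/mouse about 1 cm from the root.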

[7] = test system: Rattus norvegicus; assay: The compound was tested for antiarrhythmic activity ( protection against CaCl2 induced ventricular fibrillation ) in anesthetized rat.; format: functional; details: Heart; in short: as §1
[8] = test system: Rattus norvegicus; assay: The compound was tested for blood electrolyte K+ in rat serum when induced through femoral vein (iv) at dose of 5 mg/kg; format: functional
In short: (§4)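 Sprague-Dawley rats of both sexes, 140-150 g. Serum K+ measured by flame photometry 1 h after iv dosing. Five rats per dose.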

[9] = test system: Rattus norvegicus; assay: Antiarrhythmic activity ( protection against CaCl2 induced ventricular fibrillation ) in conscious rat administered intravenously; format: functional; details: Heart, iv; in short: as §1
[10] = test system: Rattus norvegicus; assay: Antiarrhythmic activity ( protection against CaCl2 induced ventricular fibrillation ) in conscious rat administered orally (po); format: functional; details: Heart; in short: as §1
[11] = test system: Mus musculus; assay: Antiarrhythmic activity ( protection against aconitine induced ventricular tachycardia) in anesthetized mouse administered through iv.; format: functional; details: Heart
In short: (§5)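 Albino CF1 mice of both sexes, 20-22 g, pentobarbital-anesthetized (60 mg/kg ip), lead II ECG. Dosing iv (caudal vein) 2 min or orally 60 min before aconitine infusion, 8 µg/mL at 0.32 mL/min for 3 min. ECG read every 10 s. Endpoint is time to initial arrhythmia and to ventricular tachycardia. Ten mice per dose; probit analysis.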

[12] = test system: Mus musculus; assay: Antiarrhythmic activity ( protection against aconitine induced initial arrhythmia ) in anesthetized mouse administered perorally; format: functional; details: Heart, po; in short: as §5
[13] = test system: Canis familiaris; assay: Antiarrhythmic activity ( protection against epinephrine induced ventricular fibrillation ) in post infarcted conscious dog administered iv.; format: functional; details: Canis lupus familiaris, Heart
[14] = test system: Rattus norvegicus; assay: The compound was tested for activity on heart rate in anesthetized rat when induced through portal vein (ipv) at dose of 1 mg/kg; format: functional
In short: (§6)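 Heart rate in anesthetized rats, given iv (femoral vein) or into the portal vein. Rate recorded a few seconds before drug administration.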

[15] = test system: Rattus norvegicus; assay: The compound was tested for activity on heart rate in anesthetized rat when induced through femoral vein (iv) at dose of 1 mg/kg; format: functional; in short: as §6
[16] = test system: Mus musculus; assay: Antiarrhythmic activity ( protection against aconitine induced initial arrhythmia ) in anesthetized mouse administered through iv.; format: functional; details: Heart; in short: as §5
[17] = test system: Rattus norvegicus; assay: Antiarrhythmic activity (protection against CaCl2 induced ventricular fibrillation) in anesthetized rat administered through portal vein (ipv); format: functional; details: Heart; in short: as §1
[18] = test system: Canis familiaris; assay: The compound was tested for antiarrhythmic activity in infarcted conscious dog through iv; format: functional; details: Canis lupus familiaris, Heart
In short: (§7)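 Beagle dogs of both sexes, 10-14 kg, coronary ligature under pentobarbital (30 mg/kg iv) with artificial ventilation. Next day, dogs without spontaneous arrhythmia get epinephrine 2-10 µg/kg iv (ear vein). Compound then given iv. ECG at 5-180 min, with epinephrine re-challenge at each time. Maximal ectopic beats/min counted before and after each dose, in 2-4 dogs.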

[19] = test system: Mus musculus; assay: Antiarrhythmic activity ( protection against aconitine induced ventricular tachycardia) in anesthetized mouse administered perorally; format: functional; details: Heart, po; in short: as §5
[20] = test system: Rattus norvegicus; assay: The compound was tested for activity on heart rate in anesthetized rat when induced through portal vein (ipv) at a dose of 2 mg/kg; format: functional; in short: as §6
[21] = test system: Mus musculus; assay: Antiarrhythmic activity (protection against aconitine induced ventricular tachycardia) in anesthetized mouse administered through iv.; format: functional; details: Heart; in short: as §5
[22] = test system: Rattus norvegicus; assay: The compound was tested for activity on heart rate in anesthetized rat when induced through femoral vein (iv) at a dose of 1 mg/kg; format: functional; in short: as §6
[23] = test system: Mus musculus; assay: Antiarrhythmic activity (protection against aconitine induced initial arrhythmia) in anesthetized mouse administered through iv.; format: functional; details: Heart; in short: as §5
[24] = species on record: Mus musculus; assay: as §3; format: functional, organism-based; remark: listed apart in the source
[25] = test system: Rattus norvegicus; assay: The compound was tested for blood electrolyte K+ in rat serum when induced through femoral vein (iv) at a dose of 5 mg/kg; format: functional; in short: as §4
[26] = test system: Canis familiaris; assay: Antiarrhythmic activity ( protection against epinephrine induced ventricular fibrillation ) in post infarcted conscious dog administered iv(ear or caudal vein); format: functional; details: Canis lupus familiaris, Heart
[27] = test system: Rattus norvegicus; assay: The compound was tested for activity on heart rate in anesthetized rat when induced through portal vein (ipv),at 14 mg/kg; format: functional; in short: as §6
[28] = test system: Mus musculus; assay: Antiarrhythmic activity ( protection against aconitine induced initial arrhythmia ) in anesthetized mouse administered through iv(ear or caudal vein); format: functional; details: Heart; in short: as §5
[29] = test system: Rattus norvegicus; assay: The compound was tested for blood electrolyte K+ in rat serum when induced through femoral vein (iv),at 20 mg/kg; format: functional; in short: as §4
[30] = test system: Canis familiaris; assay: The compound was tested for antiarrhythmic activity in infarcted conscious dog through iv(ear or caudal vein); format: functional; details: Canis lupus familiaris, Heart; in short: as §7
[31] = test system: Rattus norvegicus; assay: Activity on heart rate in anesthetized rat when induced through femoral vein (iv), at 5 mg/kg; format: functional; in short: as §6
[32] = test system: Mus musculus; assay: Antiarrhythmic activity ( protection against aconitine induced ventricular tachycardia) in anesthetized mouse administered through iv(ear or caudal vein); format: functional; details: Heart; in short: as §5

SMILES	EC30 [1] [µg/mL]	ED50 [2] [mg/kg]	LD50 [3] [mg/kg]	LD50 [4] [mg/kg]	LD50 [5] [mg/kg]	also measured
CCN(CC)CCOc1ccccc1OC(Cc1ccccc1)C(C)O (centres undefined)	2.5 (≈ 6.99 µM)	1	85	–	–	–
CC(=O)/C(=C\c1ccccc1)Oc1ccccc1OCC(O)CN1CCN(C)CC1 (centres undefined)	10 (≈ 24.4 µM)	7.5	–	175	–	–
CCN(CC)CCOc1ccccc1OC(Cc1ccccc1)C(C)=O (centres undefined)	10 (≈ 28.1 µM)	0.75	92	–	11.7	–
CC(=O)/C(=C\c1ccccc1)Oc1ccccc1OCCN1CCOCC1	6 (≈ 16.3 µM)	5	–	180	30	–
CC(=O)/C(=C\c1ccccc1)Oc1ccccc1OCC(C)N(C)C (centres undefined)	2 (≈ 5.89 µM)	0.9	–	45	–	–
CCN(CC)CCOc1ccccc1O/C(=C/c1ccccc1)C(=O)c1ccccc1	2.8 (≈ 6.74 µM)	–	125	–	–	–
CCN(CC)CCNC(=O)c1ccc(N)cc1 [PROCAINAMIDE]	45.8 (≈ 195 µM)	48.1	312	–	121	–
CC(=O)/C(=C\c1ccccc1)Oc1ccccc1OCC(O)CNC(C)(C)C (centres undefined)	0.51 (≈ 1.33 µM)	–	–	80	17	–
CC(=O)/C(=C\c1ccccc1)Oc1ccccc1OCCCN(C)C	3 (≈ 8.84 µM)	–	–	110	13.5	–
CCN(CC)CCCOc1ccccc1O/C(=C/c1ccccc1)C(C)=O	0.41 (≈ 1.12 µM)	–	–	95	11.1	EC50 [6]: 0.0099 µg/mL (≈ 0.0269 µM); ED50 [7]: 0.18 mg/kg; Activity [8]: -8%; ED50 [9]: 0.3 mg/kg; ED50 [10]: 35 mg/kg; ED50 [11]: 4.9 mg/kg; ED50 [12]: 82 mg/kg; ED50 [13]: 1 mg/kg; Activity [14]: 4%; Activity [15]: -6%; ED50 [16]: 4.3 mg/kg; ED50 [17]: 0.6 mg/kg; ED50 [18]: 1 mg/kg; ED50 [19]: 83 mg/kg
CCN(CC)CCOc1ccccc1O/C(=C/c1ccccc1)C(C)=O [ZOCAINONE]	0.7 (≈ 1.98 µM)	0.46	–	72	8.9	Activity [20]: -1%; ED50 [21]: 11 mg/kg; ED50 [9]: 0.88 mg/kg; ED50 [10]: 13.6 mg/kg; Activity [22]: -15%; ED50 [12]: 132 mg/kg; ED50 [13]: 2 mg/kg; ED50 [23]: 7.5 mg/kg; ED50 [17]: 2.3 mg/kg; ED50 [18]: 2 mg/kg; ED50 [19]: 149 mg/kg; EC50 [24]: 0.01 µg/mL (≈ 0.0283 µM); Activity [25]: 12%
C/C=C(/Oc1ccccc1OCCN(CC)CC)C(C)=O	5 (≈ 17.2 µM)	3	–	80	–	–
CC(=O)/C(=C\c1ccccc1)Oc1ccccc1OCCCN1CCCCC1	1.6 (≈ 4.22 µM)	0.2	–	62	6.5	–
CC(=O)/C(=C\c1ccccc1)Oc1cc(Cl)ccc1OCCN1CCCCC1	3 (≈ 7.5 µM)	0.9	–	185	–	–
CCN(CC)CCOc1ccc(O/C(=C/c2ccccc2)C(C)=O)cc1	3 (≈ 8.49 µM)	2	–	163	–	–
C=C[C@H]1CN2CC[C@H]1C[C@@H]2[C@@H](O)c1ccnc2ccc(OC)cc12 [QUINIDINE]	3.9 (≈ 12 µM)	–	–	–	–	ED50 [26]: 1 mg/kg; ED50 [9]: 3.2 mg/kg; ED50 [10]: 47.7 mg/kg; ED50 [12]: 122 mg/kg; Activity [27]: -36%; ED50 [28]: 15.2 mg/kg; ED50 [17]: 13.5 mg/kg; ED50 [19]: 158 mg/kg; Activity [29]: 3%; ED50 [30]: 5.5 mg/kg; Activity [31]: -30%; ED50 [32]: 14 mg/kg
CCN(CC)CCOc1ccccc1OCC(C)=O	15 (≈ 56.5 µM)	7	125	–	–	–
CC(=O)/C(=C\c1ccccc1)Oc1ccccc1OCCN1CCCCC1	3 (≈ 8.21 µM)	–	63	–	11.2	–
CC(=O)/C(=C\c1ccccc1)Oc1ccccc1OCCCN1CCN(C)CC1	1.3 (≈ 3.3 µM)	–	–	125	23.9	–
CC(=O)/C(=C\c1ccccc1)Oc1ccccc1OCCCNC(C)(C)C	2.3 (≈ 6.26 µM)	–	–	63	12.5	–
CC(=O)/C(=C\c1ccccc1)Oc1ccc(OCC(O)CNC(C)(C)C)cc1 (centres undefined)	2.8 (≈ 7.3 µM)	3.5	–	–	–	–
CCN(CC)CCOc1ccccc1O/C(=C/c1ccccc1)C(C)O (centres undefined)	1.9 (≈ 5.34 µM)	1.5	–	110	–	–
CC(=O)/C(=C\c1ccccc1)Oc1ccccc1OCCN1CCCC1	3 (≈ 8.54 µM)	1	45	–	–	–
CC(=O)/C(=C\c1ccccc1)Oc1ccc(OCC(C)N(C)C)cc1 (centres undefined)	3.5 (≈ 10.3 µM)	3	–	100	–	–
CC(=O)/C(=C\c1ccccc1)Oc1ccccc1OCCN(C(C)C)C(C)C	1 (≈ 2.62 µM)	0.5	125	–	10.1	–
CC(=O)/C(=C\c1ccccc1)Oc1ccccc1OCCCN(C(C)C)C(C)C	0.32 (≈ 0.809 µM)	0.1	–	60	11.4	–
CCN(CC)CCOc1ccc(Cl)cc1O/C(=C/c1ccccc1)C(C)=O	2 (≈ 5.16 µM)	0.6	–	170	–	–
CCN(CC)CCOc1ccccc1OCC(C)O (centres undefined)	15 (≈ 56.1 µM)	7.1	187	–	–	–
CC(=O)/C(=C\c1ccccc1)Oc1cc(Cl)ccc1OCCN(C(C)C)C(C)C	2 (≈ 4.81 µM)	0.62	–	165	–	–
